In ChEMBL document CHEMBL1131077, “3,5-Dihydro-4H-2,3-benzodiazepine-4-thiones: a new class of AMPA receptor antagonists” (J Med Chem, 1998):

Key:
Mus musculus [1] = species: Mus musculus; experiment: Anticonvulsant activity against maximal electroshock (MES) seizures in swiss mice; assay type: functional
Method in brief: (§1)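 Swiss mice dosed ip (50% DMSO/saline) 45 min before ear-clip electroshock (50 mA, 20 ms pulses, 35 Hz, 400 ms). Protection taken as abolition of tonic hindlimb extension. Four to five doses, 8–10 mice each; ED50 by Litchfield–Wilcoxon.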

Mus musculus [2] = species: Mus musculus; experiment: Anticonvulsant activity against tonic phase of the audiogenic seizures after concomitant with flumazenil at 8.24 umol dose in DBA/2 mice; assay type: functional
Method in brief: (§2)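 DBA/2 mice (8–12 g, 22–25 days old, either sex) given test drug ip in 50% DMSO/50% saline together with flumazenil at the stated dose, then auditory stimulation 30 min after dosing; clonic or tonic phase scored in groups of 10. ED50 by Litchfield–Wilcoxon, at least 32 animals per value.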

Mus musculus [3] = species: Mus musculus; experiment: Anticonvulsant activity against tonic phase of the audiogenic seizures after pretreatment with aniracetam in DBA/2 mice; assay type: functional
Method in brief: (§3)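 DBA/2 mice (8–12 g, 22–25 days old, either sex) pretreated with aniracetam, then given the benzodiazepine ip in 50% DMSO/50% saline; sound stimulation 30 min after dosing, with clonic or tonic phase scored. ED50 by Litchfield–Wilcoxon (at least 32 animals), compared with benzodiazepine alone.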

[4] = Therapeutic index (TD50/ED50) from the clonic phase of the audiogenic seizures
Method in brief: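 Ratio of rotarod TD50 (Swiss mice, 30 min after ip dosing) to ED50 for clonic phase of audiogenic seizures in DBA/2 mice (30 min after ip dosing). Both values from Litchfield–Wilcoxon fits, in µmol/kg.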

Mus musculus [5] = experiment: Anticonvulsant activity against tonic seizures induced by icv injection of AMPA in DBA/2 mice; assay type: functional; details: central
Mus musculus [6] = species: Mus musculus; experiment: Anticonvulsant activity against tonic phase of the audiogenic seizures after concomitant with flumazenil at 24.72 umol dose in DBA/2 mice; assay type: functional; method in brief: as §2
Mus musculus [7] = species: Mus musculus; experiment: Anticonvulsant activity against clonic phase of the audiogenic seizures after pretreatment with aniracetam in DBA/2 mice; assay type: functional; method in brief: as §3
Mus musculus [8] = species: Mus musculus; experiment: Anticonvulsant activity against audiogenic seizures in DBA/2 mice (value required to prevent clonic phases of seizures).; assay type: functional
Method in brief: (§4)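 DBA/2 mice (8–12 g, 22–25 days old, either sex), groups of 10, given drug or vehicle ip (50% DMSO/50% saline, 0.1 mL/10 g) 30 min before auditory stimulation; latency and incidence of seizure phases scored. ED50 per phase by Litchfield–Wilcoxon, at least 32 animals per value.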

Mus musculus [9] = species: Mus musculus; experiment: Anticonvulsant activity against clonic phase of the audiogenic seizures after concomitant with flumazenil at 8.24 umol dose in DBA/2 mice; assay type: functional; method in brief: as §2
Mus musculus [10] = species: Mus musculus; experiment: Anticonvulsant activity against audiogenic seizures in DBA/2 mice (value required to prevent tonic phases of seizures).; assay type: functional; method in brief: as §4
[11] = Relative lipophilicity; assay type: physicochemical; details: TLC, acetone/water 2:1 mobile phase
Method in brief: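 Reversed-phase TLC on plates pre-dried 1 h at 105 °C, developed in acetone/water 2:1 (v/v); 1 µL of 3 mg/mL CHCl3 solution spotted. Rf averaged over five runs with varied spot positions; Rm = log[(1/Rf) − 1].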

[12] = (§5) Dose which induced 50% of mice to fall from the rotarod; assay type: ADME; details: mouse, in vivo
Method in brief: (§6)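 Male Swiss mice (20–26 g, 48–54 days old), groups of 10, pretrained on a 3 cm rotarod at 8 rpm; tested 30 min after ip dosing. Failure meant falling within 2 min. TD50 by Litchfield–Wilcoxon, at least 32 animals.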

Mus musculus [13] = experiment: Anticonvulsant activity against clonic seizures induced by icv injection of AMPA in DBA/2 mice; assay type: functional; details: central
Mus musculus [14] = species: Mus musculus; experiment: Anticonvulsant activity against pentylenetetrazole (PTZ)-induced seizures in swiss mice; assay type: functional
Method in brief: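 Male Swiss mice (20–26 g, 42–48 days old) dosed ip in 50% DMSO/saline 45 min before PTZ 85 mg/kg sc (CD97); watched 30 min. Protection meant no clonic spasm lasting at least 5 s. ED50 by Litchfield–Wilcoxon.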

Mus musculus [15] = species: Mus musculus; experiment: Anticonvulsant activity against clonic phase of the audiogenic seizures after concomitant with flumazenil at 24.72 umol dose in DBA/2 mice; assay type: functional; method in brief: as §2
Mus musculus [16] = species: Mus musculus; experiment: as §5; assay type: functional; method in brief: as §6
Mus musculus [17] = species: Mus musculus; experiment: Anticonvulsant activity against maximal electroshock (MES ) seizures in swiss mice; assay type: functional; method in brief: as §1

SMILES | selectivity ratio [4] | ED50 (Mus musculus [8]) | ED50 (Mus musculus [10]) | Rm [11] | TD50 (Mus musculus [16]) | also measured
COc1cc2c(cc1OC)C(c1ccccc1)=NN=C(S)C2 | 5.02 | 19.7 µmol/kg | 15 µmol/kg | 0.014 | – | ED50 (Mus musculus [1]): 27.8 µmol/kg; ED50 (Mus musculus [2]): 13.6 µmol/kg; ED50 (Mus musculus [3]): 69.1 µmol/kg; ED50 (Mus musculus [5]): 31.1 µmol/kg; ED50 (Mus musculus [6]): 12.6 µmol/kg; ED50 (Mus musculus [7]): 98 µmol/kg; ED50 (Mus musculus [9]): 22.4 µmol/kg; TD50 [12]: 98.9 µmol/kg; ED50 (Mus musculus [13]): 43.1 µmol/kg; ED50 (Mus musculus [14]): 33.7 µmol/kg; ED50 (Mus musculus [15]): 19.3 µmol/kg
COc1cc2c(cc1OC)C(c1ccc(Br)cc1)=NN(C)C(=O)C2 | – | – | – | 0.263 | – | –
COc1cc2c(cc1OC)C(c1ccc([N+](=O)[O-])cc1)=NNC(=O)C2 | – | – | – | -0.113 | – | –
COc1cc2c(cc1OC)C(c1ccc([N+](=O)[O-])cc1)=NN=C(S)C2 | – | 93.4 µmol/kg | 69.8 µmol/kg | 0.122 | > 150 µmol/kg | –
CC1=NN=C(c2ccc(N)cc2)c2cc3c(cc2C1)OCO3 [GYKI-52466] | – | – | – | -0.308 | – | –
COc1cc2c(cc1OC)C(c1cccc([N+](=O)[O-])c1)=NNC(=O)C2 | – | – | – | -0.135 | – | –
COc1cc2c(cc1OC)C(c1cccc(N)c1)=NNC(=O)C2 | – | – | – | -0.542 | 51.5 µmol/kg | –
COc1cc2c(cc1OC)C(c1ccc([N+](=O)[O-])cc1)=NN(C)C(=O)C2 | – | – | – | 0.11 | – | –
COc1cc2c(cc1OC)C(c1ccc(Br)cc1)=NN(C)C(=S)C2 | – | 105 µmol/kg | 60.4 µmol/kg | 0.575 | – | –
COc1cc2c(cc1OC)C(c1ccccc1)=NNC(=O)C2 | – | 33.9 µmol/kg | – | -0.244 | – | –
COc1cc2c(cc1OC)C(c1ccc(Br)cc1)=NN=C(S)C2 | 1.4 | 52.1 µmol/kg | 33.3 µmol/kg | 0.269 | 73 µmol/kg | –
COc1cc2c(cc1OC)C(c1ccc(N)cc1)=NN(C)C(=S)C2 | 4.35 | 29.8 µmol/kg | 20.3 µmol/kg | -0.072 | 130 µmol/kg | –
COc1cc2c(cc1OC)C(c1ccc(Cl)cc1)=NN=C(S)C2 | 3.26 | 82.4 µmol/kg | 55 µmol/kg | 0.244 | 193 µmol/kg | –
COc1cc2c(cc1OC)C(c1ccc([N+](=O)[O-])cc1)=NN(C)C(=S)C2 | – | 103 µmol/kg | 81.5 µmol/kg | 0.333 | – | –
COc1cc2c(cc1OC)C(c1cccc(N)c1)=NN=C(S)C2 | 4.08 | 18.8 µmol/kg | 9.1 µmol/kg | -0.259 | 76.7 µmol/kg | –
COc1cc2c(cc1OC)C(c1ccc(Br)cc1)=NNC(=O)C2 | – | – | – | 0.035 | 226 µmol/kg | –
COc1cc2c(cc1OC)C(c1ccc(N)cc1)=NNC(=O)C2 | – | – | – | -0.63 | – | ED50 (Mus musculus [7]): 65.4 µmol/kg
COc1cc2c(cc1OC)C(c1ccc(Cl)cc1)=NNC(=O)C2 | – | – | – | 0.012 | 240 µmol/kg | –
COc1cc2c(cc1OC)C(c1ccccc1)=NN(C)C(=O)C2 | – | – | – | -0.003 | 154 µmol/kg | –
COc1cc2c(cc1OC)C(c1ccc(N)cc1)=NN=C(S)C2 | 6.76 | 6.3 µmol/kg | 3.3 µmol/kg | -0.308 | – | ED50 (Mus musculus [2]): 3.24 µmol/kg; ED50 (Mus musculus [17]): 7.75 µmol/kg; ED50 (Mus musculus [3]): 38.5 µmol/kg; ED50 (Mus musculus [5]): 11.9 µmol/kg; ED50 (Mus musculus [6]): 3.22 µmol/kg; ED50 (Mus musculus [7]): 46.1 µmol/kg; ED50 (Mus musculus [9]): 6.9 µmol/kg; TD50 [12]: 42.6 µmol/kg; ED50 (Mus musculus [13]): 17.1 µmol/kg; ED50 (Mus musculus [14]): 15.4 µmol/kg; ED50 (Mus musculus [15]): 7.1 µmol/kg
COc1cc2c(cc1OC)C(c1ccccc1)=NN(C)C(=S)C2 | 3.17 | 30.6 µmol/kg | 24.7 µmol/kg | 0.282 | 97.1 µmol/kg | –
COc1cc2c(cc1OC)C(c1cccc([N+](=O)[O-])c1)=NN=C(S)C2 | – | – | – | 0.092 | – | –
COc1cc2c(cc1OC)C(c1ccc(N)cc1)=NN(C)C(=O)C2 | – | – | – | -0.421 | 159 µmol/kg | –
